Source: publication PMC7191562 (ACS Omega, 2020)
Converted amounts (≈) assume the structure as drawn.

System: E. faecalis (MDR 14U0445)
Assay: MIC antibacterial assay
Format: cell-based
Details: Enterococcus faecalis, 16 h
Outline: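 Clinical isolates grown from single colonies in LB at 37 °C to log phase, then set to 2 × 10⁵ CFU/mL in LB using 1 OD600 = 1 × 10⁹ CFU/mL. Peptide stock was 2 mg/mL in water. A 192 μg/mL peptide solution was twofold serially diluted in LB, then bacteria were added. Plates ran 16 h at 37 °C with A600 read-out, each peptide in triplicate.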

CC1(C)S[C@@H]2[C@H](NC(=O)[C@H](N)c3ccccc3)C(=O)N2[C@H]1C(=O)O [Amp, Ampicillin]
MIC: 2 µg/mL (≈ 5.72 µM)
